Assay outcomes: PubChem BioAssay, The Scripps Research Institute Molecular Screening Center
OX1R antag-1 – antagonists of human orexin 1 receptor (OX1R) | Orexin/Hypocretin receptor type 1 (Homo sapiens), O43613 | OX1R-expressing cells, FRET antagonist read-out | inhibition, % at 6.6 µM | actives 1.8% (n = 330,000) | AID 485270, 2010; in the data active = inhibition mostly above about 38%, no sharp cut-off; inactive = mostly below about 40%;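 note: 0% = agonist challenge alone and 100% = reference antagonist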
OX1R antag-2 – OX1R (HCRTR1) antagonists, primary screen, fluorescence, CHO/OX1R cells, Fluo-8 calcium, orexin A. Orexin/Hypocretin receptor type 1 (Homo sapiens), O43613. inhibition, % at 5 µM. actives 0.43% (n = 330,000). Fluo-8 calcium fluorescence;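 active = inhibition above its plate's threshold, mean inhibition of all tested compounds on the plate plus 3 SD, cut at about 37% in these data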;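 note: 0% = orexin A challenge wells and 100% = SB-334867-A antagonist wells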
TAAR1 antagonist – human TAAR1 antagonists, primary screen, Fluo-8 calcium fluorescence, CHO RD-HGA16 cells | Trace amine-associated receptor 1 (Homo sapiens), Q96RJ0 | antagonist | inhibition, % at 3 µM | actives 1.5% (n = 360,000);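 active = inhibition above a per-plate cutoff, the mean inhibition of test compounds on that plate plus 3 SD, cut at about 49% in these data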;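 note: 0% = DMSO plus EC80 beta-PEA response and 100% = DMSO alone without agonist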
Target sequence (Q96RJ0 whole entry, looked up): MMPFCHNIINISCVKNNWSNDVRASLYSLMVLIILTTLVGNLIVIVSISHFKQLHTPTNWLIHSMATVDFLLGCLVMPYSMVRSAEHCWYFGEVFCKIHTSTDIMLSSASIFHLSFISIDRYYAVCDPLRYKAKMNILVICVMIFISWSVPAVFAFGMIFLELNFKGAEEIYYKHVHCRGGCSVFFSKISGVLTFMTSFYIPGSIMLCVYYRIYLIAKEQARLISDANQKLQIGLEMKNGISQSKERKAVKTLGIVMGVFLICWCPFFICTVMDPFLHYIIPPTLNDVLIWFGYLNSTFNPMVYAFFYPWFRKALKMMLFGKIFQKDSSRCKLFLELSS
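Test system – hTAAR1-expressing CHO RD-HGA16 cells, Gα16-coupled · Also added – β-PEA at EC80 concentration, post-compound challenge · Compound – 3 µM, single point · Incubation – dye loading 75 min at 37 °C, then 30 min room temperature · Measured by – Fluo-8 intracellular calcium dye fluorescence, real-time kinetic reads · Benchmarks – vehicle and agonist controls · Replicates – singlicate, one well per test compound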
TAAR1 ag – human TAAR1 agonists, primary screen, Fluo-8 calcium fluorescence, CHO RD-HGA16 cells; vehicle wells 0%, saturating PEA agonist 100%; actives 0.99% (n = 360,000); activation, % at 3 µM; Trace amine-associated receptor 1 (Homo sapiens), Q96RJ0;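 active = activation above the mean activation of all test compounds in the run plus 3 SD, cut at about 38% in these data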
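Test system: RD-HGA16 (CHO) cells co-expressing Gα16 and hTAAR1 | Doses: Single dose, 3 µM | Schedule: 17-24 h seeding, 75 min 37 °C dye, 30 min RT | Evaluation: % activation from peak over basal fluorescence ratio, DMSO-to-PEA scaled | Technique: Kinetic Fluo-8 calcium fluorescence | Benchmarks: Low control DMSO, high control PEA (EC100)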
CHO parental Ca – ATP-evoked calcium signal inhibitors, parental CHO, primary screen, counter-screen for OX1R antagonist project, cell-based, fluorescence, Fluo-8 calcium dye; parental CHO-K1, ATP-induced calcium, Fluo-8 fluorescence; inhibition, % at 5.6 µM; actives 0.63% (n = 330,000);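 active = inhibition above that plate's mean sample inhibition plus 3 SD, cut at about 26% in these data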;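 note: 0% = ATP-challenged DMSO wells and 100% = DMSO wells without ATP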
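Material: parental CHO cells / Compound: single nominal dose of 5.6 µM per compound / Signal: Fluo-8 fluorescence / Replicates: singlicate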
GPR7 antag – GPR7 receptor antagonists, primary screen, cell-based, fluorescence, single concentration | Neuropeptides B/W receptor type 1 (Homo sapiens), P48145 | inhibition, % at 4.4 µM | actives 1.1% (n = 290,000) | GPR7-expressing cells, fluorescence antagonist assay; in the data active = inhibition above about 16%, passing the limit was not always enough;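 note: cells stimulated with the agonist NPW; 0% = agonist with vehicle and 100% = vehicle without agonist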
* marks the source's active call; other numbers are inactive results; · = no result shown; ! = a repeat was not active. Most compounds without a hit are left out; they make up all but 4.6% or so of the library.

SMILES	OX1R antag-1	OX1R antag-2	TAAR1 antagonist	TAAR1 ag	CHO parental Ca	GPR7 antag
COc1ccc2oc(C(=O)OCC(=O)N3CC(C)CC(C)C3)c(C)c2c1 (centres undefined)	22	-15	16	3	-25	·
Clc1ccc(C2=CC(c3ccco3)n3ncnc3N2)cc1 (centres undefined)	32	-8	24	107*	-3	22
Cc1csc2c(N3CCN(C(=O)NC(C)(C)C)CC3)ncnc12	9	-16	5	7	-4	-12
NS(=O)(=O)c1ccc(NNC(=O)c2ccc(Br)o2)c([N+](=O)[O-])c1	58*	10	-4	1	-4	·
C=CCOC(=O)C1C(=O)CC(C)(O)C(C(=O)OCC=C)C1c1ccc(N(C)C)cc1 (centres undefined)	31	-22	20	5	-13	2
CCCN1CCN(C(=O)c2cc(COc3ccc(F)cc3F)on2)CC1	17	-17	-18	0	-8	-2
Cc1nc(Nc2ccc(Cl)c(Cl)c2)sc1C(=O)Nc1ccccc1	69*	-16	34	7	8	-10
CC1CCC(C(C)C)C(OC(=O)Cn2c(-c3ccc(Br)cc3)[n+](C)c3ccccc32)C1 (centres undefined)	17	8	6	7	30*!	74*
CCc1c(C)nc(SCC(=O)c2cccs2)c(C#N)c1C	64*	-4	9	12	-6	8
Cc1ccc(S(C)(=O)=O)cc1C(=O)Nc1ccc(S(=O)(=O)Nc2nccs2)cc1	0	-3	4	4	6	·
O=C1CSc2ccc(C(=O)Nc3cccc(S(=O)(=O)Nc4ccc(Br)cc4)c3)cc2N1	15	-3	-1	5	34*	18
C/C(=N\NC(=O)c1cccc(S(=O)(=O)N2CCOCC2)c1)c1ccc(O)cc1	2	-16	-12	1	-9	·
COc1cccc(CCC(=O)N2CCC(n3nccc3NC(=O)CC(C)C)CC2)c1	10	-17	1	1	-13	-15
O=C1CCN(c2ccc([N+](=O)[O-])cc2F)CC1	22	-12	-2	0	0	-9
COc1ccc2[nH]c3c(N4CCC(O)(c5cccc(C(F)(F)F)c5)CC4)ncnc3c2c1	13	-14	51*	14	-6	-1
CCn1c(N2CCN(S(=O)(=O)c3ccc(OC)cc3)CC2)nc2ccccc21	7	-3	49*	34	5	-5
Cc1cc(C(=O)N/N=C\c2ccc(COc3ccc([N+](=O)[O-])cc3)o2)ccc1[N+](=O)[O-]	24	4	54*	14	-1	-5
Cc1c(O)ccc(/C=N/Nc2nc(-c3cccnc3)nc3ccccc23)c1O	45	-17	74*	18	-5	-9
CN(C)C(=O)C1CCC(=O)N1Cc1cccs1 (centres undefined)	9	-14	0	3	6	16*
C=CCNc1nc2c(c(=O)n(C)c(=O)n2C)n1Cc1ccc(F)cc1	29	-31	15	3	40*	-6
CC(=O)NNC(=S)NC(=O)c1cccc([N+](=O)[O-])c1	34	15	-27	2	0	0
O=C(CSC1=NS(=O)(=O)c2ccccc2N1)Nc1cccc(F)c1	20	-1	-27	-1	-5	·
Cc1ccc(-c2nnc(Nc3ccccc3)c3ccccc23)cc1S(=O)(=O)NCC1CCCO1 (centres undefined)	12	66*	58*	17	29*	-12
Cc1c(/C=N/NC(=O)c2ccc(O)cc2)c2ccccn2c1C(=O)c1ccc(F)cc1	16	-18	36	0	-9	20*
CCOCCCNC(=O)c1c(N)n(-c2ccc3c(c2)OCO3)c2nc3ccccc3nc12	17	-20	34	17	-13	11
SMILES	OX1R antag-1	OX1R antag-2	TAAR1 antagonist	TAAR1 ag	CHO parental Ca	GPR7 antag
CC(=O)Nc1cc(-c2cccc(NS(C)(=O)=O)c2)cn2c(-c3ccccc3)cnc12	·	·	29	6	·	·
Nc1c2c(nc3sc4c(c13)CCCC4)-c1ccccc1CC2	72*	-7	9	-3	-10	-4
Cc1ccc(Oc2nc3c(c(=O)n(Cc4ccccc4F)c(=O)n3C)n2C)cc1	1	-6	50*	20	-12	-2
O=C(O)C(Cc1c[nH]c2ccccc12)NS(=O)(=O)c1cccc2nsnc12 (centres undefined)	61*	-6	-26	4	-6	2
CC(=O)NCC1COc2ccccc2O1 (centres undefined)	2	-16	9	4	-10	-13
Cc1c(S(=O)(=O)N2CCCCC2)c(=O)n(C)c(=O)n1C	3	-4	-7	1	-12	·
COc1cc(/C=N/N(c2ccccc2)c2ccccc2)ccc1O	5	-19	0	12	-16	-34
CC(=O)C1=CCC(c2cccc(Cl)c2)N(S(=O)(=O)c2ccc(C)cc2)C1 (centres undefined)	·	·	23	3	·	·
Cc1cc(C)c(S(=O)(=O)N2CCN(C(=O)C3CCCO3)CC2)c(C)c1 (centres undefined)	8	-9	3	2	-7	·
CCOc1ccc2c(c1)sc(N)[n+]2Cc1cc(C)cc2cccnc12	11	-10	-7	25	-8	35*
COc1cccc(-c2nc(CS(=O)(=O)CC(=O)NCCN3CCOCC3)c(C)o2)c1	7	-15	1	0	-3	-6
Cc1cc(/C=N\NC(=O)COc2cccc3cccnc23)c(C)n1-c1ccccc1	20	-32	10	5	-20	1
COc1ccc(-c2cc(NC=O)c3ncc(-c4ccc(C(C)=O)cc4)n3c2)cc1OC	·	·	26	8	·	·
